Data from ChEMBL document CHEMBL4715825, “Synthesis and biological evaluations of marine oxohexadecenoic acids: PPARα/γ dual agonism and anti-diabetic target gene effects” (Eur J Med Chem, 2018).
Calls of active or inactive are those of the source. The rule behind the calls is not given here.

Assays:
COS-1 = assay: Agonist activity at recombinant full length human PPARalpha/gamma/RXRalpha expressed in African green monkey COS-1 cells assessed as induction of PLIN1 driven luciferase reporter activity at 25 uM incubated for 18 hrs by dual luciferase reporter gene assay; type: cell-based; details: filed as agonist
How it was run: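 COS-1 cells were kept in DMEM/10% FBS at 37 °C, 5% CO2, and seeded at 7×10^4 per well. After 24 h they were lipofected with full-length PPAR and RXR expression plasmids, a PLIN1- or CPT1A-driven luciferase reporter and pRL-CMV Renilla control. Compound in DMSO (final 0.1%) was added 5 h later. After 18 h, cells were lysed for Dual-Luciferase readout. Three biological replicates were run in quadruplicate.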

[1] = molecular target: T1, Peroxisome proliferator-activated receptor alpha (Homo sapiens) (UniProt Q07869); assay: Agonist activity at human PPARalpha in human HuH-7 cells assessed as increase in CPT1A gene expression at 50 uM incubated for 24 hrs by SYBR-green based qPCR analysis; type: cell-based; details: filed as agonist
T1 sequence (whole entry): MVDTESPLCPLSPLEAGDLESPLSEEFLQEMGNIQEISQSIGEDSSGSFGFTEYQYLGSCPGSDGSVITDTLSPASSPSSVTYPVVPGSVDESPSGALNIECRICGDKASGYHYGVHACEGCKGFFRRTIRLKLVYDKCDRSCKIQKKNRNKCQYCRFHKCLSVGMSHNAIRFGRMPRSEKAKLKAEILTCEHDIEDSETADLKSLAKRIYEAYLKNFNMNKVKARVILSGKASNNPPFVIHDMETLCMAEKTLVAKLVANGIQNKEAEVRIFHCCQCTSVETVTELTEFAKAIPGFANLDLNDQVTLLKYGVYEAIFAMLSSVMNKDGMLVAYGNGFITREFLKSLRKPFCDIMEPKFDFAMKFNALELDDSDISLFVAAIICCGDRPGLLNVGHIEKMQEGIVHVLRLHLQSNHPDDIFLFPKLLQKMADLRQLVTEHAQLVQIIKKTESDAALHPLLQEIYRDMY
How it was run: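 Cells were seeded at 2×10^5 per well and treated 24 h later with compound in DMSO (final 0.1%). The next day, cells were washed and scraped into RLT buffer. RNA was isolated, and target gene mRNA was quantified by SYBR-green qPCR with specific primers.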

[2] = molecular target: T1, Peroxisome proliferator-activated receptor alpha (Homo sapiens); assay: Agonist activity at human PPARalpha in 8 day differentiated human SGBS cells assessed as increase in CPT1A gene expression at 25 uM incubated for 24 hrs by SYBR-green based qPCR analysis; type: cell-based; details: filed as agonist
How it was run: (§1)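 SGBS preadipocytes were seeded at passage P6-P8 and grown to confluence. They were differentiated for 4 days in Quickdiff (3FC plus dexamethasone, IBMX and rosiglitazone), then kept in 3FC with medium renewed every fourth day. On day 8, cells were stimulated for 24 h in 3FC with compound:BSA or rosiglitazone. SYBR-green qPCR used gene-specific primers. Data are mean ± SEM of three biological replicates in duplicate.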

[3] = molecular target: T1, Peroxisome proliferator-activated receptor alpha (Homo sapiens); assay: Agonist activity at human PPARalpha in 8 day differentiated human SGBS cells assessed as increase in ADIPOQ gene expression at 25 uM incubated for 24 hrs by SYBR-green based qPCR analysis; type: cell-based; how it was run: as §1
SGBS [4] = assay: Induction of adipogenesis in 8 day differentiated human SGBS cells assessed as increase in volume of lipid droplets at 25 uM measured upto 12 days by oil-O-red staining based inverted microscopic analysis; type: functional, cell-based; details: time day <=12
How it was run: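 SGBS cells were differentiated in Quickdiff for 4 days, supplemented with 25 µM oxo-fatty acid or 2 µM rosiglitazone, then in 3FC to day 8. Controls were DMSO (0.025%) or BSA (4.2 µM). Cells were fixed in 4% paraformaldehyde for 15 min and stained 15 min with Oil Red O for neutral lipids. They were imaged by inverted microscope at 10× and 40×. Three biological replicates were run in duplicate.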

SGBS [5] = assay: Induction of adipogenesis in 8 day differentiated human SGBS cells assessed as increase in PPARG mRNA expression at 25 uM measured upto 12 days by qRT-PCR analysis; type: functional, cell-based; details: time day <=12
How it was run: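 SGBS cells were grown to confluence (day 0). Quickdiff medium was supplemented with compound or rosiglitazone for 4 days, followed by 3FC medium. DMSO or DMSO:BSA served as control. RNA was harvested on days 0, 4, 8 and 12, and expression was measured by SYBR-green qPCR. Data are mean ± SEM of at least three biological replicates in duplicate.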

SGBS [6] = assay: Induction of adipogenesis in 8 day differentiated human SGBS cells assessed as increase in UCP1 mRNA expression at 25 uM measured over 12 days by qRT-PCR analysis; type: functional, cell-based; details: time 12.0 day
How it was run: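 SGBS preadipocytes (passage P6-P8) were grown to confluence (day 0), then differentiated 4 days in Quickdiff (3FC with 25 nM dexamethasone, 0.5 mM IBMX) supplemented with 25 µM oxo-fatty acid (as BSA complex), then in 3FC medium with medium renewed every fourth day. Cells were harvested on days 0, 4, 8 and 12. mRNA was measured by SYBR green qPCR. Data are mean ± SEM from at least 3 biological replicates run in duplicate.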

SGBS [7] = assay: Induction of adipogenesis in 8 day differentiated human SGBS cells assessed as upregulation of PPAR signalling genes at 25 uM incubated for 8 days by Illumina sequencing method; type: functional, cell-based
How it was run: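 SGBS cells were differentiated for 8 days: Quickdiff for days 0-4 with 2 µM rosiglitazone or 25 µM oxo-fatty acid:BSA, then 3FC. Total RNA was extracted (RIN 9.80-10.00) and strand-specific TruSeq libraries were sequenced on NextSeq 500 (2×75 bp paired-end). Reads were aligned to hg19 and quantified as RPKM. Data were expressed as log2 fold over day-0 cells (n = 2-4) and grouped into KEGG gene sets.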

[8] = molecular target: T2, Peroxisome proliferator-activated receptor gamma (Homo sapiens) (UniProt P37231); assay: Agonist activity at human PPARgamma in 8 day differentiated human SGBS cells assessed as decrease in […] gene expression at 25 uM incubated for 24 hrs by SYBR-green based qPCR analysis; type: cell-based; details: filed as agonist
T2 sequence (whole entry): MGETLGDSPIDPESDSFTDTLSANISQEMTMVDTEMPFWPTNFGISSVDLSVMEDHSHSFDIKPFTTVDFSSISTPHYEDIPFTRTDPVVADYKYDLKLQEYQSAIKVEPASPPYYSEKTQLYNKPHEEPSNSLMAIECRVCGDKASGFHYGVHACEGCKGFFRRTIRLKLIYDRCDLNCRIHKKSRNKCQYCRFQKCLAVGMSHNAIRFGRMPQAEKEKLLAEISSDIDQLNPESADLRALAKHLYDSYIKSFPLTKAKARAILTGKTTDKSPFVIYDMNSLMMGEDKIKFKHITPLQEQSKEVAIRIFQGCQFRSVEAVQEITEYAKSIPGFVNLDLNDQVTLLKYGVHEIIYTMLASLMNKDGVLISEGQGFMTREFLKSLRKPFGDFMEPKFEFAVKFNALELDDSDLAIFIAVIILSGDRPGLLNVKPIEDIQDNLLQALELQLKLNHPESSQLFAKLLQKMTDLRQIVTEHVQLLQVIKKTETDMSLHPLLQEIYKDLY

[9] = molecular target: T2, Peroxisome proliferator-activated receptor gamma (Homo sapiens); assay: Agonist activity at human PPARgamma in 8 day differentiated human SGBS cells assessed as decrease in CXCL5 gene expression at 25 uM incubated for 24 hrs by SYBR-green based qPCR analysis; type: cell-based; details: filed as agonist

Row | SMILES | Activity (COS-1) | Activity [1] | Activity [2] | Activity [3] | Activity (SGBS [4]) | Activity (SGBS [5]) | Activity (SGBS [6]) | Activity (SGBS [7]) | Activity [8] | Activity [9]
1 | CCCCCCCC(=O)/C=C/CCCCCC(=O)O | Active | Active | Active | inactive | Active | Active | Active | Active | Active | Active
2 | CCCCC/C=C/C(=O)CCCCCCCC(=O)O |  | Active | Active | inactive | Active | Active | Active | Active | Active | Active
